Measurements: ChEMBL document CHEMBL2203189, “Synthesis and pharmacology of 1-alkyl-3-(1-naphthoyl)indoles: steric and electronic effects of 4- and 8-halogenated naphthoyl substituents” (Bioorg Med Chem, 2012)
Active and inactive are the calls of the source. No cut-off for these calls is given here.

Tests used:
Cannabinoid receptor 1 = Cannabinoid receptor 1 (Homo sapiens, UniProt P21554); assay: Displacement of [3H]CP55940 from human CB1 receptor expressed in HEK293 cells after 1 hr by liquid scintillation spectrophotometry; assay type: cell-based
Chain of Cannabinoid receptor 1 (P21554 whole entry): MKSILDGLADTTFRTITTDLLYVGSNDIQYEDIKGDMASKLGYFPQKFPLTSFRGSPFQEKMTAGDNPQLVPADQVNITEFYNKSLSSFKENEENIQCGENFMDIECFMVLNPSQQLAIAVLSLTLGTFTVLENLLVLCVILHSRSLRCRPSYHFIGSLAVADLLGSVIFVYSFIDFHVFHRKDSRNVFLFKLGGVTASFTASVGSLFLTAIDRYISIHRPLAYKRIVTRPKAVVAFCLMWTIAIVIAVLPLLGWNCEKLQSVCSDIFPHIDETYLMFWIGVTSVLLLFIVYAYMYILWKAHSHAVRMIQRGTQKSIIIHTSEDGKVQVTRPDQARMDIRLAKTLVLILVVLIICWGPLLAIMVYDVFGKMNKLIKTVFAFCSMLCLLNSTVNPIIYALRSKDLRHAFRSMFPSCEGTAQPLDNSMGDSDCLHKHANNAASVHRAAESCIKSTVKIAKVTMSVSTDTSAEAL
Method in brief: (§1)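 Membranes (50 µg) from HEK-293 cells stably expressing human CB1, cultured in DMEM/10% FBS. Incubated with 0.5 nM [3H]CP55,940 and test compound at 1 nM–10 µM in buffer with BSA (5 mg/mL), 1 h at 30 °C. Nonspecific binding defined with excess unlabelled CP55,940. Filtered through GF/B, then scintillation counting.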

Mus musculus [1] = assay: Locomotor activity in Harlan ICR mouse assessed as inhibition of activity level at 27 umol/kg, iv from 5 to 15 mins by spontaneous locomotor activity test relative to vehicle treated control; assay type: functional
Method in brief: (§2)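 Male ICR mice, n = 6 per dose, single probe dose iv in emulphor–ethanol–saline 1:1:18. Photocell beam interruptions recorded over 10 min, at 5–15 min after dosing. Result given as % inhibition relative to the vehicle group.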

Mus musculus [2] = assay: Hypothermic activity in Harlan ICR mouse assessed as change in rectal temperature at 27 umol/kg, iv at 30 mins; assay type: functional
Method in brief: (§3)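 Male ICR mice, n = 6 per dose. Single probe dose iv in emulphor–ethanol–saline 1:1:18. Rectal temperature taken with a thermistor probe at 25 mm depth before dosing and at 30 min. Result given as change from pre-injection value (°C).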

Cannabinoid receptor 2 = Cannabinoid receptor 2 (Homo sapiens, UniProt P34972); assay: Displacement of [3H]CP55940 from human CB2 receptor expressed in CHO cells after 1 hr by liquid scintillation spectrophotometry; assay type: cell-based
Chain of Cannabinoid receptor 2 (P34972 whole entry): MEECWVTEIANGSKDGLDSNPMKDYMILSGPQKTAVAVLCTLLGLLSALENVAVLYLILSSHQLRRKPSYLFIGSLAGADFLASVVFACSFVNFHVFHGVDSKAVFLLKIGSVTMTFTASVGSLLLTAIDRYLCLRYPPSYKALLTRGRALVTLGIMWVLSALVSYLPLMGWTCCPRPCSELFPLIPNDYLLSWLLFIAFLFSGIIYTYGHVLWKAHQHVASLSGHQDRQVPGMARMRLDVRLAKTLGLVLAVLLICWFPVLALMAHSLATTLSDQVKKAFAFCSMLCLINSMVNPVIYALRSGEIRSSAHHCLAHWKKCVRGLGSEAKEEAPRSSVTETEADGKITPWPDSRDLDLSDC
Method in brief: as §1, with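 “CHO” for “HEK-293”, “CB2,” for “CB1,”, “fetal calf serum.” for “FBS.”, “µM” for “µM in buffer”, “GF/B filtration,” for “Filtered through GF/B,”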

Mus musculus [3] = assay: Antinociceptive activity in Harlan ICR mouse assessed as latency to heat-induced tail flicking at 27 umol/kg, iv at 20 mins relative to control; assay type: functional
Homo sapiens = species on record: Homo sapiens; assay: Selectivity ratio of Ki for human CB1 receptor to Ki for human CB2 receptor
Mus musculus [4] = assay: Antinociceptive activity in Harlan ICR mouse assessed as latency to heat-induced tail flicking at 68 umol/kg, iv at 20 mins relative to control; assay type: functional, organism-based
Mus musculus [5] = assay: Locomotor activity in Harlan ICR mouse assessed as inhibition of activity level at 68 umol/kg, iv from 5 to 15 mins by spontaneous locomotor activity test relative to vehicle treated control; assay type: functional; method in brief: as §2
Mus musculus [6] = assay: Locomotor activity in Harlan ICR mouse assessed as inhibition of activity level at 66 umol/kg, iv from 5 to 15 mins by spontaneous locomotor activity test relative to vehicle treated control; assay type: functional; method in brief: as §2
Mus musculus [7] = assay: Antinociceptive activity in Harlan ICR mouse assessed as latency to heat-induced tail flicking at 66 umol/kg, iv at 20 mins relative to control; assay type: functional
Mus musculus [8] = assay: Hypothermic activity in Harlan ICR mouse assessed as change in rectal temperature at 66 umol/kg, iv at 30 mins; assay type: functional; method in brief: as §3
Mus musculus [9] = assay: Locomotor activity in Harlan ICR mouse assessed as inhibition of activity level at 91 umol/kg, iv from 5 to 15 mins by spontaneous locomotor activity test relative to vehicle treated control; assay type: functional; method in brief: as §2
Mus musculus [10] = assay: Antinociceptive activity in Harlan ICR mouse assessed as latency to heat-induced tail flicking at 91 umol/kg, iv at 20 mins relative to control; assay type: functional
Mus musculus [11] = assay: Induction of catalepsy in iv dosed Harlan ICR mouse at 40 mins measured for 5 mins by ring immobility test; assay type: functional
Mus musculus [12] = assay: Hypothermic activity in Harlan ICR mouse assessed as change in rectal temperature at 91 umol/kg, iv at 30 mins; assay type: functional; method in brief: as §3
Mus musculus [13] = assay: Hypothermic activity in Harlan ICR mouse assessed as change in rectal temperature at 6.9 umol/kg, iv at 30 mins; assay type: functional
Method in brief: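 Male ICR mice, 18–25 g, dosed iv in the tail vein with a single probe dose in emulphor–ethanol–saline 1:1:18. Rectal thermistor probe inserted to 25 mm. Baseline read before injection and again at 30 min. Reported as the change from pre-injection temperature (Δ°C). n = 6 per dose.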

Mus musculus [14] = assay: Locomotor activity in Harlan ICR mouse assessed as inhibition of activity level at 6.9 umol/kg, iv from 5 to 15 mins by spontaneous locomotor activity test relative to vehicle treated control; assay type: functional
Method in brief: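 Spontaneous activity in male ICR mice (18–25 g) after one iv tail-vein probe dose in 1:1:18 emulphor–ethanol–saline. Photocell beam interruptions (16 beams per chamber) recorded over 10 min, 5–15 min after dosing. Reported as % inhibition relative to the vehicle group. n = 6 per dose.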

Mus musculus [15] = assay: Antinociceptive activity in Harlan ICR mouse assessed as latency to heat-induced tail flicking at 6.9 umol/kg, iv at 20 mins relative to control; assay type: functional
Mus musculus [16] = assay: Induction of catalepsy in Harlan ICR mouse at 6.9 umol/kg, iv at 40 mins measured for 5 mins by ring immobility test; assay type: functional
Method in brief: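 Ring test on male ICR mice given one probe dose iv (tail vein; 1:1:18 emulphor–ethanol–saline). At 40 min each mouse is placed on a 5.5 cm ring 16 cm high and scored over 5 min by blinded observers. Up to 5 escapes allowed; data dropped if escapes occur before 2.5 min. Immobility index = time motionless/300 s × 100. n = 6 per dose.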

Mus musculus [17] = assay: Antinociceptive activity in Harlan ICR mouse assessed as latency to heat-induced tail flicking at […], iv at 20 mins relative to control; assay type: functional
Mus musculus [18] = assay: Hypothermic activity in Harlan ICR mouse assessed as change in rectal temperature at […], iv at 30 mins; assay type: functional
Mus musculus [19] = assay: Locomotor activity in Harlan ICR mouse assessed as inhibition of activity level at […], iv from 5 to 15 mins by spontaneous locomotor activity test relative to vehicle treated control; assay type: functional
Mus musculus [20] = assay: Induction of catalepsy in Harlan ICR mouse at […], iv at 40 mins measured for 5 mins by ring immobility test; assay type: functional
Mus musculus [21] = assay: Induction of catalepsy in Harlan ICR mouse at 80 umol/kg, iv at 40 mins measured for 5 mins by ring immobility test; assay type: functional
Method in brief: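 Male ICR mice given a single iv probe dose in emulphor–ethanol–saline 1:1:18. At 40 min placed on a 5.5 cm ring raised 16 cm and observed for 5 min by blinded raters. Up to 5 escapes allowed; mice escaping before 2.5 min excluded. Immobility index = time motionless / 300 s × 100.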

Mus musculus [22] = assay: Hypothermic activity in Harlan ICR mouse assessed as change in rectal temperature at 80 umol/kg, iv at 30 mins; assay type: functional; method in brief: as §3
Mus musculus [23] = assay: Locomotor activity in Harlan ICR mouse assessed as inhibition of activity level at 80 umol/kg, iv from 5 to 15 mins by spontaneous locomotor activity test relative to vehicle treated control; assay type: functional; method in brief: as §2
Mus musculus [24] = assay: Antinociceptive activity in Harlan ICR mouse assessed as latency to heat-induced tail flicking at 80 umol/kg, iv at 20 mins relative to control; assay type: functional

## CCCCCn1cc(C(=O)c2ccc(Cl)c3ccccc23)c2ccccc21
Cannabinoid receptor 1
  Ki: 2.3 nM
Mus musculus [1]
  inhibition in vivo at 27 µmol/kg: 82%
Mus musculus [2]
  Activity: -4.9%
Cannabinoid receptor 2
  Ki: 2.8 nM
Mus musculus [3]
  Activity: 90%
Homo sapiens
  Ratio Ki: 0.8

## CCCn1cc(C(=O)c2cccc3cccc(I)c23)c2ccccc21
Cannabinoid receptor 1
  Ki: 2960 nM
Mus musculus [4]
  Activity: inactive
Mus musculus [5]
  inhibition in vivo at 68 µmol/kg: -25%
Cannabinoid receptor 2
  Ki: 152 nM
Homo sapiens
  Ratio Ki: 19

## CCCn1c(C)c(C(=O)c2ccc(I)c3ccccc23)c2ccccc21
Cannabinoid receptor 1
  Ki: 501 nM
Mus musculus [6]
  inhibition in vivo at 66 µmol/kg: 74%
Mus musculus [7]
  Activity: 60%
Cannabinoid receptor 2
  Ki: 20 nM
Homo sapiens
  Ratio Ki: 25
Mus musculus [8]
  Activity: -3%

## CCCn1cc(C(=O)c2ccc(F)c3ccccc23)c2ccccc21
Cannabinoid receptor 1
  Ki: 240 nM
Mus musculus [9]
  inhibition in vivo at 91 µmol/kg: 67%
Mus musculus [10]
  Activity: 59%
Mus musculus [11]
  Activity: inactive
Mus musculus [12]
  Activity: -3.3%
Cannabinoid receptor 2
  Ki: 33 nM
Homo sapiens
  Ratio Ki: 7

## CCCCCn1c(C)c(C(=O)c2cccc3cccc(Br)c23)c2ccccc21
Cannabinoid receptor 1
  Ki: 54 nM
Mus musculus [13]
  Activity: -3.7%
Mus musculus [14]
  inhibition in vivo at 6.9 µmol/kg: 79%
Mus musculus [15]
  Activity: 100%
Mus musculus [16]
  Activity: 53%
Cannabinoid receptor 2
  Ki: 10 nM
Homo sapiens
  Ratio Ki: 5.5

## CCCn1cc(C(=O)c2ccc(I)c3ccccc23)c2ccccc21
Mus musculus [17]
  Activity: 26%
Cannabinoid receptor 1
  Ki: 140 nM
Mus musculus [18]
  Activity: -1.7%
Mus musculus [19]
  inhibition in vivo at […]: 10%
Cannabinoid receptor 2
  Ki: 6.6 nM
Homo sapiens
  Ratio Ki: 21
Mus musculus [20]
  Activity: 2%

## CCCCCn1cc(C(=O)c2cccc3cccc(Cl)c23)c2ccccc21
Cannabinoid receptor 1
  Ki: 23 nM
Mus musculus [21]
  Activity: 92%
Mus musculus [22]
  Activity: -6.9%
Mus musculus [23]
  inhibition in vivo at 80 µmol/kg: 94%
Cannabinoid receptor 2
  Ki: 10 nM
Homo sapiens
  Ratio Ki: 2.3
Mus musculus [24]
  Activity: 100%
